CCR6 antagonist – blocks CCL20-driven beta-arrestin recruitment at human CCR6; CHO-K1 CCR6 PathHunter beta-arrestin, luminescence, CCL20-stimulated; inhibition, % at 20 µM; 340,000 compounds, 0.49% hits;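 active = compounds whose inhibition of the agonist-driven luminescence signal at 20 µM reaches about 50%, limit read from the data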;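 also: cells stimulated with CCL20 at 14 nM final; plate controls were DMSO with CCL20 for no effect and DMSO without agonist for full effect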
Target sequence (P51684 whole entry, looked up): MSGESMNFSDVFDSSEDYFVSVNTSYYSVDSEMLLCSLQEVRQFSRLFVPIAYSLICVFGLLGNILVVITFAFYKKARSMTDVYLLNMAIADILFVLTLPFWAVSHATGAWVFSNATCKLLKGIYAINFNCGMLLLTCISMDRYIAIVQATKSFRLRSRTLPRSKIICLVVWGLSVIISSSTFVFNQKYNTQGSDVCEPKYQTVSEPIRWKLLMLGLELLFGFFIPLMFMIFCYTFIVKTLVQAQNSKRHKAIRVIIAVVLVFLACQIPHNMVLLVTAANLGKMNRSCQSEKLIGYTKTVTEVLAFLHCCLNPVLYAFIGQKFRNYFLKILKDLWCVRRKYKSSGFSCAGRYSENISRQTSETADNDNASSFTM
APJ ag – agonists of human APJ apelin receptor. CHO-K1 APJ PathHunter beta-arrestin, luminescence; 0% DMSO wells, 100% apelin. activation, % at 20 µM. 330,000 compounds, 0.11% hits;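 active = activation more than six SD over the plate average, tested at 20 µM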;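 also: 0% = DMSO alone and 100% = apelin-13 at 10 nM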
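Assay system – PathHunter CHO-K1 APJ (AGTRL-1) beta-arrestin reporter cells · Compound – one dose, 20 µM compound, 1% DMSO · Timing – compound 90 min 25 °C, reagent 1 h · Measured by – luminescence from split beta-galactosidase complementation, Galacton Star/Emerald II substrate · Measure – beta-arrestin recruitment to APJ as agonist activity, luminescent signal · Benchmarks – DMSO vs Apelin-13 10 nM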
EBI2 block – antagonists of human EBI2 receptor; 360,000 compounds, 0.81% hits; inhibition, % at 5 µM; EBI2 beta-arrestin recruitment, luminescence, 7a,25-OHC stimulated; P32249; in the data active = inhibition above about 38%;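 also: enzyme fragment complementation signal reports receptor beta-arrestin coupling in cells; 0% = agonist plus DMSO wells and 100% = wells without agonist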
APJ antagonist – antagonists of human APJ apelin receptor; CHO-K1 APJ beta-arrestin complementation, luminescence; 330,000 compounds, 0.32% hits; P35414; inhibition, % at 20 µM;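 active = inhibition above about 40% at 20 µM, limit read from the data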;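 also: cells challenged with 10 nM apelin-13 agonist together with compound; plate controls were apelin-13 plus DMSO wells for no effect and DMSO wells lacking apelin-13 for full effect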
CXCR6 inh – blocks human CXCR6 beta-arrestin recruitment. O00574. CHO-K1 PathHunter CXCR6 beta-arrestin, luminescence. inhibition, % at 20 µM. 360,000 compounds, 0.36% hits; in the data active = inhibition above about 34%, passing the limit was not always enough;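 also: antagonist mode with CXCL16 agonist at 10 nM final; 0% = 10 nM CXCL16 with DMSO and 100% = unstimulated wells without agonist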
APJ antag confirm – APJ receptor antagonism confirmation | APJ beta-arrestin recruitment, luminescence, antagonist mode | inhibition, % at 20 µM | 950 compounds, 66% hits | shares compounds with APJ antagonist; in the data active = inhibition above about 50%
Starred values were filed as active, the others as inactive; . = no result given. Shown are actives, neighbours in structure and some others; about 1.5% of the full set was active somewhere.

SMILES	CCR6 antagonist	APJ ag	EBI2 block	APJ antagonist	CXCR6 inh	APJ antag confirm
COc1ccc(C(=O)Nc2ccc(Cl)c(S(=O)(=O)Nc3ccccc3OC)c2)cc1	21	0	2	41*	0	23
N#Cc1c(N)n(CCc2ccc(F)cc2)c2nc3ccccc3nc12	20	-1	12	65*	14	-7
Cc1ccc(NC(=O)Nc2ccc3c(c2)OCO3)c(Br)c1	10	4	-3	41*	-1	16
CCCCc1ccc(NC(=O)CSc2nc(=O)n(CCN(C)C)c3c2CCC3)cc1	13	-3	3	10	12	.
CCOC(=O)Cn1ncc2c(=O)oc3ccccc3c21	7	-6	-1	9	5	.
CC1=NN(c2ccc(C(=O)OC(C)C)cc2)C(=O)/C1=C\C=C\c1ccco1	-8	-2	3	57*	13	51*
Cc1ccc2oc(/N=C(\N)NC(=O)C(C)(C)C)nc2c1	70*	-12	16	54*	71*	15
Cc1cccc2c1-c1sc(C(=O)Nc3ccccc3N3CCN(C)CC3)cc1CO2	20	-3	7	15	2	.
Cc1cc2c(cc1C)-n1nnnc1C(N1CCN(c3ccccn3)CC1)C(c1ccc3c(c1)OCO3)=N2 (stereo not drawn)	.	.	2	.	.	.
C/C=C/c1ccc(OCCCCN(C)Cc2ccccc2)c(OC)c1	1	-5	0	51*	8	18
COc1ccc2nc(NC(=S)N(C)C)sc2c1	45	-9	-1	51*	35	44
CNC(=O)c1ccc(S(=O)(=O)c2ccc(Cl)cc2)c(NC(C)=O)c1	-3	-4	-16	10	8	.
Cc1ccc(CNC(=O)CCSCc2ccccc2F)cc1	8	-3	-1	-5	-2	.
COC(=O)C1NN=C(C(=O)c2ccc(Cl)cc2)C1c1ccc(OC)cc1 (stereo not drawn)	58*	-10	12	65*	27	81*
O=C(NN1C(=O)/C(=C/c2cccs2)SC1=S)c1cccnc1	17	1	18	7	5	.
COc1ccc(-c2csc(NC(=S)NC(=O)c3cc4ccccc4o3)n2)cc1Br	41	-3	-3	45*	5	9
Cc1nc(-n2[nH]c3c(c2=O)CCCC3)[nH]c(=O)c1Cc1ccccc1	74*	-10	-8	50*	41*	81*
O=C(NC(=S)N1CCN(c2ccc(Cl)cc2[N+](=O)[O-])CC1)c1ccco1	17	-6	-16	14	21	.
O=[N+]([O-])c1ccc(O)c(/C=N/Nc2ccc(Cl)nn2)c1	90*	-25	77*	55*	79*	81*
COc1ccc([C@H]2C[C@@H](O)[C@H](n3cc(COC(=O)c4ccccc4)nn3)CN2CC2CCCCC2)cc1	.	.	18	.	6	.
CCOC(=O)c1c(NC(=O)c2ccco2)n(C2CCCCC2)c2nc3ccccc3nc12	42	-19	19	58*	23	9
O=C(COC(=O)c1ccncc1)c1ccc(Cl)c(Cl)c1	15	-12	-5	74*	1	86*
CCN1C=C(Cc2cccs2)C2=C(C1)C(c1cccs1)C(C#N)=C(N)O2 (stereo not drawn)	32	-4	6	41*	9	-14
N#C/C(=C\c1cccc([N+](=O)[O-])c1)C(=O)NCc1cccnc1	3	4	-12	-35	-5	.
C#CCNC(=O)C[C@@H]1C[C@@]2(C(=O)OC)CC(C)(C)CC=C2N(CCCCCCCC)C1=O	.	.	-4	.	.	.
SMILES	CCR6 antagonist	APJ ag	EBI2 block	APJ antagonist	CXCR6 inh	APJ antag confirm
CCOc1ccc(/C=N/NC(=O)Nc2ccccc2)cc1	-12	-1	18	14	5	.
Cc1cc(C(=O)NNc2ccc(C)c(C)c2)no1	22	-12	3	42*	17	114*
O=C(C[n+]1ccc(-c2nnc3n2CCC3)cc1)c1ccc(Cl)cc1	-10	0	-5	-2	2	.
O=C(NNC(=S)Nc1ccccc1)NNC(=S)Nc1ccccc1	56*	-11	14	44*	28	88*
CC(C)NC(=O)N[C@H]1CC[C@H](CC(=O)NCc2ccc(Oc3ccccc3)cc2)O[C@@H]1CO	.	.	-10	.	.	.
Cc1ccc(NNC(=O)c2c(C)noc2C)cc1Cl	14	-13	19	56*	4	70*
Cc1ccc(C(=O)COC(=O)C2CC3CCCC(C2)C3=O)cc1[N+](=O)[O-] (stereo not drawn)	25	-9	-2	43*	18	22
Cc1cc(C)c(S(=O)(=O)N(CC(=O)O)CC(=O)O)c(C)c1	-12	-1	-4	1	-2	.
CC(C)N1CCc2c(sc(NC(=O)c3cc(-c4cccs4)nc4ccccc34)c2C(N)=O)C1	62*	-15	6	46*	17	65*
Fc1ccc(CNC(=S)Nc2ccc(Cl)cc2Cl)cc1	-7	-2	-10	13	-3	.
COc1ccc(NC(=O)/C(Cl)=C(/Cl)S(=O)Cc2ccc(Cl)cc2)cn1 (stereo not drawn)	100*	-5	71*	83*	100*	105*
COc1ccc(-c2[nH]ncc2CN2CCN(C(=O)c3ccco3)CC2)cc1F	9	-2	2	7	-3	.
CC(Cn1cncn1)C(=O)N1CCN(S(=O)(=O)c2ccccc2)CC1 (stereo not drawn)	-5	1	-12	-11	3	.
CN(CCCS(=O)(=O)[O-])c1ccc(/C=C/c2ccc3ccccc3[n+]2C)cc1	17	-5	-4	17	1	.
CN(Cc1ccccc1)C(=S)NC(=O)c1cccs1	22	7	-21	41*	9	33
CN(C)c1ccc(/C=C/c2ccc3ccccc3[n+]2C)cc1	53*	-3	6	64*	48*	89*
COc1cccc2sc(Nc3nnc(-c4cccs4)o3)nc12	29	-6	16	42*	13	3
COC(=O)c1cc(=O)n(Cc2ccco2)c(=Nc2ccc(F)cc2)s1	26	-8	16	23	12	.
COc1ccc(CNC(=O)CN(Cc2ccco2)C(=O)CNS(=O)(=O)c2ccc(F)cc2)cc1	8	1	-4	41*	12	-32
Cc1ccc(C)c(N=Nc2ccc(O)c3ncccc23)c1	63*	-9	12	45*	5	74*
O=[N+]([O-])c1ccc(N=Nc2ncc[nH]2)cc1	68*	-8	31	41*	52*	88*
Cc1ccc2c(c1)C(=O)C(=O)N2c1ccc(Cl)cc1	30	-9	6	45*	15	86*
Cc1cccc(C)c1NC(=S)NNc1ncc(C(F)(F)F)cc1Cl	29	-5	-1	29	16	.

Compound activity (PubChem BioAssay)
